The test system of series [1] is Rattus norvegicus. Kind of series: Inhibitory activity on carrageenan-induced paw edema in rats 3h after po administration of 50 mg/kg. It counts as functional. The procedure, abridged: (§1)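 Oral dosing, screened first at 50 mg/kg and retested at 20 and 10 mg/kg if inhibition was 30% or more. Paw volume was remeasured at 3 h, and the increase was compared with controls to give percent inhibition.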

Series [2] is described as follows: Acute toxicity was determined 168 hr after a single ip injection to groups of four male ddY mice. It counts as organism-based. Particulars: mouse, in vivo. Put shortly:
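LD50 calculated by the method of Weil.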

Series [3] concerns Rattus norvegicus. Kind of series: Inhibitory activity on carrageenan-induced paw edema in rats 3h after po administration of 20 mg/kg. It is filed as functional. Put shortly:
as §1

The test system of series [4] is Mus musculus. The series is described as follows: Analgesic activity against AcOH writhing after po administration.
Series [5] has as its system Rattus norvegicus. The series is described as follows: Inhibitory activity on carrageenan-induced paw edema in rats 3h after po administration of 10 mg/kg. It is filed as functional. The procedure, abridged: as §1
Series [6] relates to Rattus norvegicus. Kind of series: Inhibitory activity on carrageenan-induced paw edema in rats 3h after administration of 20 mg/kg. It is filed as functional. Put shortly:
as §1

Series [7] deals with Rattus norvegicus. Kind of series: Inhibitory activity on carrageenan-induced paw edema in rats 3h after po administration of 2 mg/kg. It counts as functional. Particulars: read-out: Inhibition.
Series [8] deals with Rattus norvegicus. The series is described as follows: Inhibitory activity on carrageenan-induced paw edema in rats 3h after po administration of 0.5 mg/kg. It counts as functional. Particulars: read-out: Inhibition.
Series [9] relates to Rattus norvegicus. The series is described as follows: Inhibitory activity on carrageenan-induced paw edema in rats 3h after po administration of 5 mg/kg. It counts as functional. Particulars: read-out: Inhibition.

The structures appear in SMILES notation.

The compound `O=C(O)Cc1cccc(-c2ccc(Cl)cc2)c1` displayed an inhibition in vivo at 50 mg/kg in [1] of 44%. The compound also displayed an LD50 at 168 h in [2] of 238 mg/kg. For the same compound, in series [3], the inhibition in vivo at 20 mg/kg was below 25%. The ED50 in [4] is above 50 mg/kg.

In the case of `CC(C(=O)O)c1cc(F)cc(-c2ccccc2)c1` (centres undefined), the inhibition in vivo at 50 mg/kg in series [1] is 31%. The LD50 at 168 h in [2] came out at 566 mg/kg. Besides, the ED50 in [4] is above 50 mg/kg.

Regarding `CC(C(=O)O)c1cc(F)cc(-c2ccc(Cl)cc2)c1` (centres undefined), in series [1], the inhibition in vivo at 50 mg/kg was below 39%. In addition, in [2], the LD50 at 168 h was determined as 200 mg/kg. This compound yielded an inhibition in vivo at 20 mg/kg in [3] below 26%. For the same compound, the ED50 in series [4] is above 50 mg/kg.

Consider `COc1cc(CC(=O)O)cc(-c2ccc(Cl)cc2)c1`, for which the inhibition in vivo at 50 mg/kg in series [1] came out at 53%. This compound also yielded an inhibition in vivo at 20 mg/kg in series [3] of 65%. This compound returned an ED50 in series [4] of 16.1 mg/kg. Moreover, the inhibition in vivo at 10 mg/kg in series [5] amounted to 39%.

In [1], `COc1ccc(-c2cc(N)cc(CC(=O)O)c2)cc1` gave an inhibition in vivo at 50 mg/kg of 0%. For the same compound, the LD50 at 168 h in series [2] is 800 mg/kg. The same compound registered an ED50 in [4] above 50 mg/kg.

The compound `Nc1cc(CC(=O)O)cc(-c2ccc(Cl)cc2)c1` returned an inhibition in vivo at 50 mg/kg in series [1] of 16%. This compound came in with an LD50 at 168 h in [2] of 400 mg/kg. The compound also returned an ED50 in series [4] above 50 mg/kg.

`CC(C(=O)O)c1cc(Cl)cc(-c2ccccc2)c1` (centres undefined) yielded an inhibition in vivo at 50 mg/kg in series [1] of 4%. In series [2], this compound had an LD50 at 168 h of 168 mg/kg. In series [4], the ED50 is above 50 mg/kg.

For the compound `CC(=O)Nc1cc(CC(=O)O)cc(-c2ccccc2)c1`, in [1], the inhibition in vivo at 50 mg/kg amounted to 5%. In series [2], the LD50 at 168 h was above 800 mg/kg. Besides, the ED50 in series [4] is above 50 mg/kg.

Compound `CC(C(=O)O)c1cccc(-c2ccccc2)c1` (centres undefined) yielded an inhibition in vivo at 50 mg/kg in [1] of 17%. In series [2], this compound yielded an LD50 at 168 h of 566 mg/kg. The compound also gave an ED50 in series [4] of 26.8 mg/kg.

With `CC(C(=O)O)c1cccc(-c2ccc(Cl)cc2)c1` (centres undefined), in [1], the inhibition in vivo at 50 mg/kg is 35%. Besides, in [2], the LD50 at 168 h was 283 mg/kg. The compound further yielded an inhibition in vivo at 20 mg/kg in series [3] of 31%. Besides, it took a dose of 45 mg/kg to reach the 50% effect level in [4] (ED50).

`Nc1cc(CC(=O)O)cc(-c2ccccc2)c1` displayed an inhibition in vivo at 50 mg/kg in [1] of 0%. For the same compound, the LD50 at 168 h in series [2] is 566 mg/kg. The same compound gave an ED50 in series [4] above 50 mg/kg.

Regarding `O=C(O)Cc1cc(F)cc(-c2ccccc2)c1`, the inhibition in vivo at 50 mg/kg in series [1] was 50%. The same compound gave an LD50 at 168 h in series [2] of 566 mg/kg. In [6], the inhibition in vivo at 20 mg/kg was 45%. Moreover, the ED50 in series [4] is above 50 mg/kg. The inhibition in vivo at 10 mg/kg in series [5] is 26%.

Take `COc1ccc(-c2cc(CC(=O)O)cc(NC(C)=O)c2)cc1`: in [1], the inhibition in vivo at 50 mg/kg turned out to be 15%. This compound came in with an LD50 at 168 h in [2] above 800 mg/kg. The ED50 in series [4] is above 50 mg/kg.

For the compound `O=C(O)Cc1cc(Cl)cc(-c2ccccc2)c1`, the inhibition in vivo at 50 mg/kg in series [1] was found to be 32%. For the same compound, the LD50 at 168 h in series [2] is 283 mg/kg. The inhibition in vivo at 20 mg/kg in series [3] turned out to be 25%. In addition, in [4], the ED50 is above 50 mg/kg.

As to `COc1ccc(-c2cc(Cl)cc(CC(=O)O)c2)cc1`, in series [1], the inhibition in vivo at 50 mg/kg is 19%. In [2], this compound yielded an LD50 at 168 h of 570 mg/kg. Besides, in series [4], the ED50 is above 50 mg/kg.

`O=C(O)Cc1cc(Cl)cc(-c2ccc(Cl)cc2)c1`: the inhibition in vivo at 50 mg/kg in series [1] is 45%. The same compound gave an LD50 at 168 h in [2] of 283 mg/kg. In series [3], this compound yielded an inhibition in vivo at 20 mg/kg of 29%. The ED50 in [4] is above 50 mg/kg.

Compound `O=C(O)Cc1cccc(-c2ccccc2)c1` yielded an inhibition in vivo at 50 mg/kg in series [1] of 47%. In series [2], this compound registered an LD50 at 168 h of 566 mg/kg. Besides, in series [3], the inhibition in vivo at 20 mg/kg was found to be 0%. In [4], this compound registered an ED50 above 50 mg/kg.

As to `COc1ccc2c(c1)c(CC(=O)O)c(C)n2C(=O)c1ccc(Cl)cc1` [INDOMETHACIN], in series [7], the inhibition in vivo at 2 mg/kg was determined as 25%. In addition, the inhibition in vivo at 0.5 mg/kg in [8] stood at 19%. In addition, the inhibition in vivo at 5 mg/kg in series [9] was 45%. In series [4], the ED50 was determined as 3.1 mg/kg.

In the case of `O=C(O)Cc1cc(F)cc(-c2ccc(Cl)cc2)c1`, in series [1], the inhibition in vivo at 50 mg/kg was determined as 38%. Besides, the LD50 at 168 h in [2] worked out at 283 mg/kg. In series [3], this compound displayed an inhibition in vivo at 20 mg/kg of 16%. In series [4], the ED50 was above 50 mg/kg.

In series [1], `CC(=O)Nc1cc(CC(=O)O)cc(-c2ccc(Cl)cc2)c1` registered an inhibition in vivo at 50 mg/kg of 0%. The LD50 at 168 h in series [2] was determined as 476 mg/kg. In addition, the ED50 in [4] was above 50 mg/kg.

`COc1ccc(-c2cccc(CC(=O)O)c2)cc1`: the inhibition in vivo at 50 mg/kg in [1] worked out at 11%. The compound further yielded an LD50 at 168 h in series [2] above 800 mg/kg. In [4], this compound came in with an ED50 above 50 mg/kg.

On to `CC(C(=O)O)c1cc(Cl)cc(-c2ccc(Cl)cc2)c1` (centres undefined), for which, in series [1], the inhibition in vivo at 50 mg/kg was below 41%. Also, the LD50 at 168 h in [2] was 200 mg/kg. Moreover, the inhibition in vivo at 20 mg/kg in [3] was below 33%. In series [4], this compound showed an ED50 above 50 mg/kg.

In turn, `COc1ccc(-c2cccc(C(C)C(=O)O)c2)cc1` (centres undefined) registered an inhibition in vivo at 50 mg/kg in series [1] of 0%. Also, the LD50 at 168 h in series [2] stood at 566 mg/kg. The compound further returned an ED50 in series [4] above 50 mg/kg.

In series [1], `COc1ccc(-c2cc(Cl)cc(C(C)C(=O)O)c2)cc1` (centres undefined) gave an inhibition in vivo at 50 mg/kg of 8%. The LD50 at 168 h in series [2] worked out at 283 mg/kg. Moreover, the ED50 in [4] is above 50 mg/kg.

For the origin of these results see ChEMBL document CHEMBL1121714, “Nonsteroidal antiinflammatory agents. 2. Synthesis of 4',5-disubstituted 3-biphenylylacetic acids and their derivatives with antiinflammatory and analgesic activities” (J Med Chem, 1981).
